This is an account of results in ChEMBL document CHEMBL1240515, “Discovery of mitogen-activated protein kinase-interacting kinase 1 inhibitors by a comprehensive fragment-oriented virtual screening approach” (J Med Chem, 2010).

In assay [1] the target is T1, MAP kinase-interacting serine/threonine-protein kinase 1 (Homo sapiens, UniProt Q9BUB5). The experiment in a line: Inhibition of MNK1.
Target sequence in this assay (Q9BUB5 whole entry): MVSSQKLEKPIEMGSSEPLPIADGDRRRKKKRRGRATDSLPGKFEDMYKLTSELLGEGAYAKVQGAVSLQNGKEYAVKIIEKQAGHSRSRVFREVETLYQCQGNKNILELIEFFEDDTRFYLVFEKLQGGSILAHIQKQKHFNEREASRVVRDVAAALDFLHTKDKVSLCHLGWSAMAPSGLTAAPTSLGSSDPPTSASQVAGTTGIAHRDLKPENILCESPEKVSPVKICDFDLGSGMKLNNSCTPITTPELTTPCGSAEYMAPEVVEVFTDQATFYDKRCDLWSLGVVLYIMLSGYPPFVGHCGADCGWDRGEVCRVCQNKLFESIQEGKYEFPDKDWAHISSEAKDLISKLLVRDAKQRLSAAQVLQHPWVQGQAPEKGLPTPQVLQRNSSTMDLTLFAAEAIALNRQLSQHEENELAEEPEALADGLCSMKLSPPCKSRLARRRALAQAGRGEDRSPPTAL
For assay [2], the target named is T1, MAP kinase-interacting serine/threonine-protein kinase 1. Briefly: Inhibition of MNK1 at 5 uM. The procedure, abridged:
(§1)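 Recombinant MNK1 (4 μg/mL) or MNK2 (0.7 μg/mL) final. Reaction contained 100 μM ATP and 300 μM eIF4E-derived peptide, run 60 min at 30 °C. ADP was detected by resorufin fluorescence. Tested at 5 μM in duplicate.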
Target sequence in this assay (Q9BUB5 whole entry, looked up): as the sequence (Q9BUB5 whole entry) above

For assay [3], the target named is T2, MAP kinase-interacting serine/threonine-protein kinase 2 (Homo sapiens, UniProt Q9HBH9). Briefly: Inhibition of MNK2 at 5 uM. The procedure, abridged:
as §1

Assay [4] deals with T2, MAP kinase-interacting serine/threonine-protein kinase 2. Briefly: Inhibition of MNK2.
Assay [5] deals with RAC-alpha serine/threonine-protein kinase (Homo sapiens) (UniProt P31749). The experiment in a line: Inhibition of AKT1 at 5 uM. In outline: (§2)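 Single-concentration panel run at an outside kinase screening provider. The compound was tested at 5 μM in duplicate.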
Assay [6] has as its target NUAK family SNF1-like kinase 1 (Homo sapiens) (UniProt O60285). Briefly: Inhibition of ARK5 at 5 uM. In outline:
as §2

In assay [7] the test system is Serine/threonine-protein kinase B-raf (Homo sapiens), P15056 [V600E]. The experiment in a line: Inhibition of B-RAFV600E at 5 uM. In outline:
as §2

The target of assay [8] is Casein kinase I isoform alpha (Homo sapiens) (UniProt P48729). Briefly: Inhibition of CK1alpha1 at 5 uM. In outline: as §2
Assay [9] has as its target Dual specificity tyrosine-phosphorylation-regulated kinase 1A (Homo sapiens) (UniProt Q13627). The experiment in a line: Inhibition of DYRK1A at 5 uM. The procedure, abridged:
as §2

For assay [10], the target named is Epidermal growth factor receptor (Homo sapiens) (UniProt P00533). The experiment in a line: Inhibition of EGFR at 5 uM. In outline: as §2
In assay [11] the target is Mitogen-activated protein kinase 3 (Homo sapiens) (UniProt P27361). The experiment in a line: Inhibition of ERK1 at 5 uM. In outline: as §2
Assay [12] concerns the target Focal adhesion kinase 1 (Homo sapiens) (UniProt Q05397). The experiment in a line: Inhibition of FAK at 5 uM. The procedure, abridged: as §2
Assay [13] concerns the target Fibroblast growth factor receptor 1 (Homo sapiens) (UniProt P11362). The experiment in a line: Inhibition of FGFR1 at 5 uM. The procedure, abridged:
as §2

For assay [14], the target named is Receptor-type tyrosine-protein kinase FLT3 (Homo sapiens) (UniProt P36888). The experiment in a line: Inhibition of FLT3 at 5 uM. The procedure, abridged: as §2
The target of assay [15] is Insulin-like growth factor 1 receptor (Homo sapiens) (UniProt P08069). The experiment in a line: Inhibition of IGF1R at 5 uM. In outline: as §2
The target of assay [16] is Inhibitor of nuclear factor kappa-B kinase subunit beta (Homo sapiens) (UniProt O14920). Briefly: Inhibition of IKK-beta at 5 uM. The procedure, abridged: as §2
Assay [17] deals with Tyrosine-protein kinase JAK2 (Homo sapiens) (UniProt O60674). Briefly: Inhibition of JAK2 at 5 uM. In outline: as §2
Assay [18] deals with Mast/stem cell growth factor receptor Kit (Homo sapiens) (UniProt P10721). Briefly: Inhibition of KIT at 5 uM. The procedure, abridged: as §2
Assay [19] deals with Dual specificity mitogen-activated protein kinase kinase 1 (Homo sapiens) (UniProt Q02750). The experiment in a line: Inhibition of MEK1 at 5 uM. In outline: as §2
Assay [20] concerns the target Hepatocyte growth factor receptor (Homo sapiens) (UniProt P08581). The experiment in a line: Inhibition of MET at 5 uM. In outline:
as §2

In assay [21] the target is Serine/threonine-protein kinase 4 (Homo sapiens) (UniProt Q13043). Briefly: Inhibition of MST1 at 5 uM. The procedure, abridged: as §2
Assay [22] concerns the target Mitogen-activated protein kinase 14 (Homo sapiens) (UniProt Q16539). Briefly: Inhibition of p38alpha at 5 uM. The procedure, abridged: as §2
Assay [23] concerns the target Platelet-derived growth factor receptor alpha (Homo sapiens) (UniProt P16234). Briefly: Inhibition of PDGFRalpha at 5 uM. In outline:
as §2

Assay [24] deals with Serine/threonine-protein kinase pim-1 (Homo sapiens) (UniProt P11309). Briefly: Inhibition of PIM1 at 5 uM. In outline:
as §2

The target in assay [25] is Serine/threonine-protein kinase pim-2 (Homo sapiens) (UniProt Q9P1W9). The experiment in a line: Inhibition of PIM2 at 5 uM. The procedure, abridged:
as §2

Assay [26] has as its target Ribosomal protein S6 kinase alpha-1 (Homo sapiens) (UniProt Q15418). Briefly: Inhibition of RPS6KA1 at 5 uM. In outline:
as §2

In assay [27] the target is Serine/threonine-protein kinase Sgk1 (Homo sapiens) (UniProt O00141). The experiment in a line: Inhibition of SGK1 at 5 uM. In outline: as §2
The target in assay [28] is 3-phosphoinositide-dependent protein kinase 1 (Homo sapiens) (UniProt O15530). The experiment in a line: Inhibition of PDK1 at 5 uM.

Chain of Dual specificity mitogen-activated protein kinase kinase 1 (Homo sapiens) (Q02750 whole entry): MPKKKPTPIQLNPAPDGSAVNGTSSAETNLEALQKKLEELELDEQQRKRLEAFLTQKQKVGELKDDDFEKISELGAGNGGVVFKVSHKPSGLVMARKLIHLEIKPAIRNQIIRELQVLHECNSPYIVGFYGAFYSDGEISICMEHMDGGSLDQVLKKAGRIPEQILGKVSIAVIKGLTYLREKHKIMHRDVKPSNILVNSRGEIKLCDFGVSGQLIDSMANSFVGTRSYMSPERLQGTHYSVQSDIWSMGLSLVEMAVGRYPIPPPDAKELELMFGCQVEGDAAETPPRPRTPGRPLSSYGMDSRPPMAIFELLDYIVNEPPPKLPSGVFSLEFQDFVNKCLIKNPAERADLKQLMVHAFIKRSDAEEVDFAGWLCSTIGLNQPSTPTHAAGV
Chain of Serine/threonine-protein kinase Sgk1 (Homo sapiens) (O00141 whole entry): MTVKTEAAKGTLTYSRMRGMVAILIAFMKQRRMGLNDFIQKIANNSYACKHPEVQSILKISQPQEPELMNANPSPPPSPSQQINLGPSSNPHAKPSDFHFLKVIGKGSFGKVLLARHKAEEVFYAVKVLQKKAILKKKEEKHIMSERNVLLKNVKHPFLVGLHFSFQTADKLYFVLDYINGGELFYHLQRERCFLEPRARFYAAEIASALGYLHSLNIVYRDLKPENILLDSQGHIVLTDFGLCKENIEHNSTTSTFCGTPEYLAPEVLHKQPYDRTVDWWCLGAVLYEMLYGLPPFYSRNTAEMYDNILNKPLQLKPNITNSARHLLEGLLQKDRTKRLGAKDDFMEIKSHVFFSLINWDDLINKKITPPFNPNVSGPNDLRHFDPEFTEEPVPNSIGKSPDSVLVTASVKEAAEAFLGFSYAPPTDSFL
Chain of RAC-alpha serine/threonine-protein kinase (Homo sapiens) (P31749 whole entry): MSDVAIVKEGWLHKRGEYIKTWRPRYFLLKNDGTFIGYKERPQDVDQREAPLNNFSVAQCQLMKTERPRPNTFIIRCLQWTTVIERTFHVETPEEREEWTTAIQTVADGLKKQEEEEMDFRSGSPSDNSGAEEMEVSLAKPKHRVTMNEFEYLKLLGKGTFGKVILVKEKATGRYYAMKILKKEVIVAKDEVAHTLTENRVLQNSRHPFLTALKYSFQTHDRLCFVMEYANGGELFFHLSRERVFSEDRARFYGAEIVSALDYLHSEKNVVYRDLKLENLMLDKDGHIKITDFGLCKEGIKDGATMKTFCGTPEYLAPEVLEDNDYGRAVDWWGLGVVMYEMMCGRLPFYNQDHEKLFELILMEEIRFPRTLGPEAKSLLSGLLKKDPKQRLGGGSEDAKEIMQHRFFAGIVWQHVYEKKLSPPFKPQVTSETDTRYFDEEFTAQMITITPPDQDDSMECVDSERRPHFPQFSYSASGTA
Chain of NUAK family SNF1-like kinase 1 (Homo sapiens) (O60285 whole entry): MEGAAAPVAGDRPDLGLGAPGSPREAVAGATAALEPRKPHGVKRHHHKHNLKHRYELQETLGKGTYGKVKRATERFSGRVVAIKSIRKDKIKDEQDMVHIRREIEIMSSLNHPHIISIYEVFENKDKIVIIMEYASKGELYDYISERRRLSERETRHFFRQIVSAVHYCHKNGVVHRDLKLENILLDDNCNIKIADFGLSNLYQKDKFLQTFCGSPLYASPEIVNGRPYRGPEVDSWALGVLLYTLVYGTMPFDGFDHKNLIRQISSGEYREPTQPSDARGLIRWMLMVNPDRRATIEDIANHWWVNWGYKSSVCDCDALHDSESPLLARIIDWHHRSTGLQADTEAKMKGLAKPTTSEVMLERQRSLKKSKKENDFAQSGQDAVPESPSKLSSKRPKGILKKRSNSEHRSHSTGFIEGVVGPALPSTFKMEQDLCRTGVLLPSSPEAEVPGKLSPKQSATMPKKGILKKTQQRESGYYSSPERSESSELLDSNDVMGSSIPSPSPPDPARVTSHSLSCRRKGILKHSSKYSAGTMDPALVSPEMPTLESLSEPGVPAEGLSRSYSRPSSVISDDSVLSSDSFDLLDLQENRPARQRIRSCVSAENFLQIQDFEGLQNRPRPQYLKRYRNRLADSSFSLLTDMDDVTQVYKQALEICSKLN
Chain of Serine/threonine-protein kinase 4 (Homo sapiens) (Q13043 whole entry): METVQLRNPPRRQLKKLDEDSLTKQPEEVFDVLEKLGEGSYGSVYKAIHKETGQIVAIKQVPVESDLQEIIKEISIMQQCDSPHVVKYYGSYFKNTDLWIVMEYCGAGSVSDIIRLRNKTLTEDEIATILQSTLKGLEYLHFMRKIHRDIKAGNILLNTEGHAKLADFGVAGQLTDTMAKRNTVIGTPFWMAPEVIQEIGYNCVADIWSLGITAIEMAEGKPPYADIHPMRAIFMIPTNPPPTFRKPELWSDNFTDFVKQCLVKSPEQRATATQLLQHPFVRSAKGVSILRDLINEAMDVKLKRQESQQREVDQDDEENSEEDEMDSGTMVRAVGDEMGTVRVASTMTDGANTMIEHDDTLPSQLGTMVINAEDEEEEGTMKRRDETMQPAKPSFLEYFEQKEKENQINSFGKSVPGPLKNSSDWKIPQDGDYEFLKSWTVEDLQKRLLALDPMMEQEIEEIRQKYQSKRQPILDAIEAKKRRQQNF
Chain of Mast/stem cell growth factor receptor Kit (Homo sapiens) (P10721 whole entry): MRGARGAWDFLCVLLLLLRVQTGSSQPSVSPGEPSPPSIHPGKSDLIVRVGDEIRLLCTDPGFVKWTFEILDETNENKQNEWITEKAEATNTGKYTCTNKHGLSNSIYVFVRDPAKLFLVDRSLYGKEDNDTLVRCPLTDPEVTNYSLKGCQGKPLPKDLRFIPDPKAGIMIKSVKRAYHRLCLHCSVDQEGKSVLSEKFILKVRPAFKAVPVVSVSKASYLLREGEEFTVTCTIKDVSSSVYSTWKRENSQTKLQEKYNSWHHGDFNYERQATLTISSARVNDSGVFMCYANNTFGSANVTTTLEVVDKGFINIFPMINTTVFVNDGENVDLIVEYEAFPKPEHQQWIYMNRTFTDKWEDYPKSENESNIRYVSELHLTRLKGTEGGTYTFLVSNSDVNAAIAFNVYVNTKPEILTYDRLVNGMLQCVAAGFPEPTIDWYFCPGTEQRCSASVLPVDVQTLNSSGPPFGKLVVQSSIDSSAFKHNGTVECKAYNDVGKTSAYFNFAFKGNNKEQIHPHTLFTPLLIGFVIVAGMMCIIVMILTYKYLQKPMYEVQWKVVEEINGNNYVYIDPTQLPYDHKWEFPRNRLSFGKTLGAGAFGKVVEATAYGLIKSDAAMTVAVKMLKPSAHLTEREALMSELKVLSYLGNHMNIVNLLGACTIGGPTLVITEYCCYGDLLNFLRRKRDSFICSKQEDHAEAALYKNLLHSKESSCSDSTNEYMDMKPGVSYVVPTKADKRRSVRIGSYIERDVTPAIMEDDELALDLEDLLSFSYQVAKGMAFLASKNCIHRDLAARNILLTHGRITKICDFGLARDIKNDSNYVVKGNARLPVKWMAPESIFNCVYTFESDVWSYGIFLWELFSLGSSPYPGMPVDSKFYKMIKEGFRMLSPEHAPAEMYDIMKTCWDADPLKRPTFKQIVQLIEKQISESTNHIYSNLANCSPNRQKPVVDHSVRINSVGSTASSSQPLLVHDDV
Chain of Ribosomal protein S6 kinase alpha-1 (Homo sapiens) (Q15418 whole entry): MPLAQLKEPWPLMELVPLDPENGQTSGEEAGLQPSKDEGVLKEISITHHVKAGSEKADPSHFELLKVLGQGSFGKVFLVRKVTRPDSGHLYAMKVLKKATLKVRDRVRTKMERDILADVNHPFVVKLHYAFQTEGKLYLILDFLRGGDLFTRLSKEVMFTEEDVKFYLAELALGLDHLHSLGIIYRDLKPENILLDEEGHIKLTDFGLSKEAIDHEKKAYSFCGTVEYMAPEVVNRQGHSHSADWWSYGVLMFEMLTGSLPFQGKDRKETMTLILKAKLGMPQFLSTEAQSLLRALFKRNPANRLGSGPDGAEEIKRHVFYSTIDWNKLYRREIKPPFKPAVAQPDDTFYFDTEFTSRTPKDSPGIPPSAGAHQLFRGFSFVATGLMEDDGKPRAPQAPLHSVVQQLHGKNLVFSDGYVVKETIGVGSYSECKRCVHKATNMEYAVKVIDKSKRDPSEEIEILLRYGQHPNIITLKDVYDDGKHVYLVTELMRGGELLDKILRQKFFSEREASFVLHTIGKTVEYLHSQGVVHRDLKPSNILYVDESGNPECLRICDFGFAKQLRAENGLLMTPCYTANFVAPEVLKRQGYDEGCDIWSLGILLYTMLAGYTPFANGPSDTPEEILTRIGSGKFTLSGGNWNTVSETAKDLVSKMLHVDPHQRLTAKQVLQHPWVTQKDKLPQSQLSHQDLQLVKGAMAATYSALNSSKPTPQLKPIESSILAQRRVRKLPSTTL
Chain of Serine/threonine-protein kinase pim-2 (Homo sapiens) (Q9P1W9 whole entry, looked up): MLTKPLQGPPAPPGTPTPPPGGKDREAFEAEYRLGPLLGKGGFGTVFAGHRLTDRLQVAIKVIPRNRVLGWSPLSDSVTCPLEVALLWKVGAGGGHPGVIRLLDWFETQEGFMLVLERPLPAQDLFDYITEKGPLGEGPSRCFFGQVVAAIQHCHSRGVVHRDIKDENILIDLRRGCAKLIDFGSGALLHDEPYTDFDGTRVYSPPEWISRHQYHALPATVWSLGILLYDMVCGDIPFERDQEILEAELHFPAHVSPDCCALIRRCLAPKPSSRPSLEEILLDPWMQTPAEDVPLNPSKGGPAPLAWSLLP

For `CC(C)CNc1nn2c(-c3ccncc3)cnc2s1`, the IC50 – broadly, the concentration that inhibits the measured activity by half – in assay [1] came out at 6.18 µM.

`Clc1ccc(Nc2ncnc3[nH]ncc23)cc1` returned an IC50 in assay [1] of 0.58 µM. Compared with the last compound, the IC50 is about 11-fold lower.

In assay [1], `NC(=O)c1ccc(Nc2ncnc3[nH]cnc23)cc1` registered an IC50 of 0.16 µM. Still for that read-out and setting: to `NC(=O)c1ccc(-c2cc(-c3ccccc3)cnc2N)cc1` belongs 5.15 µM; to `CNc1ccc2ncc(-c3cccc(O)c3)n2n1`, 1.53 µM. In [1], `CNc1cc2c(Nc3cccc(Br)c3)ncnc2cn1` yielded a half-maximal inhibitory concentration (IC50) of 1.7 µM.

In the case of `CCNc1nc(C)c(-c2ccnc(Nc3ccc(N4CCNCC4)cc3)n2)s1`, the inhibition – broadly, the relative decrease from the control value, in per cent – in assay [2] came out at 97%; in assay [3] it was 80%.

On to `Brc1ccc(Nc2ncnc3[nH]ncc23)cc1`, for which the IC50 in assay [1] was determined as 1.56 µM.

With `O=c1[nH]cnc2cc3n[nH]cc3cc12`, in assay [1], the half-inhibitory concentration (IC50) is 8.17 µM.

As for `OCCCNc1ccc2ncc(-c3ccc(F)cc3)n2n1`, the IC50 in assay [1] was found to be 2.41 µM. Against the preceding compound, the IC50 is about 3.4-fold lower. Same read-out and setting: to `COCCNc1ccc2ncc(-c3ccc(Cl)cc3)n2n1` belongs 1.62 µM; to `OCCNc1ccc2ncc(-c3ccc(Cl)cc3)n2n1`, 2.93 µM; to `c1ccc2cc(Nc3ncnc4[nH]ncc34)ccc2c1`, 1.35 µM. Turning to `c1cc(-c2cc(C3CCNCC3)[nH]n2)ccn1`, the results for the IC50 in assay [1] and in assay [4] were 0.646 µM and 0.575 µM, respectively. In turn, `c1cnn2c(-c3ccncc3)cnc2c1` displayed an IC50 in assay [1] of 3.8 µM. The same measure, in the same setting: to `COC(=O)c1ccc(Nc2[nH]cnc3ncnc2-3)cc1` belongs 0.85 µM; to `c1ccc(-c2cnc3ccc(NCCc4ccccn4)nn23)cc1`, 4.28 µM. Same read-out and setting: to `CNc1ccc2ncc(-c3ccc(F)cc3)n2n1` belongs 4.05 µM; to `COc1cc2ncnc(Nc3cccc(Cl)c3)c2cc1OC` [TYRPHOSTIN AG-1478], 0.53 µM; to `COCCNc1ccc2ncc(-c3ccc(F)cc3)n2n1`, 4.09 µM. The same measure, in the same setting: to `Fc1ccc(Nc2ncnc3[nH]cnc23)cc1` belongs 1.03 µM. Consider `c1cc(-c2cc(C3CCNCC3)n[nH]2)ccn1`, for which the inhibition in assay [2] was found to be 87%; in [5] it was 0%; in [6] it was 3%; in assay [7], 9%; in assay [8], 10%; in [9] it was 0%. Further, the inhibition amounted to 1% in assay [10]; 0% in assay [11]; 15% in assay [12]; 8% in assay [13]; 0% in assay [14]; 3% in assay [15]. Further, the inhibition in [16] was 6%; in assay [17], 0%; in assay [18], 7%; in assay [19], 5%; in assay [20], 1%; in assay [21], 0%. The inhibition in assay [22] came out at 2%; in assay [23], 1%; in [24] it was 4%; in assay [25] it was 1%; in assay [26], 11%; in assay [27], 7%. Also, in [28], the inhibition was 0%. As for `OCCCNc1ccc2ncc(-c3ccccc3F)n2n1`, it took 3.24 µM to reach half-maximal inhibition in assay [1] (IC50).

With `Brc1cccc(Nc2ncnc3cc4nc[nH]c4cc23)c1`, the IC50 in [1] amounted to 2.8 µM.

`c1cc(-c2cnc3sc(NCC4CC4)nn23)ccn1` came in with an IC50 in [1] of 1.71 µM. `COc1cc2ncnc(Nc3cccc(Br)c3)c2cc1OC`: the IC50 in assay [1] came to 0.63 µM. Same read-out and setting: to `Fc1cccc(Nc2ncnc3n[nH]cc23)c1` belongs 1.09 µM; to `COc1cc2ncnc(Nc3cc(Br)c(O)c(Br)c3)c2cc1OC`, 0.12 µM.
